Measured values as given in ChEMBL document CHEMBL5303300, “EUbOPEN Chemogenomics Library - Multiplex” (2023).
Values joined by “and” are separate entries in the source; they are usually repeats but may differ in a detail not shown here. Identical values can stand only once.

Test system: U2OS
Experiment: Multiplex assay against U2OS
Format: toxicity, cell-based
Settings: human, number of replicates 2
Method in brief: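 Hoechst33342, BioTracker Green Microtubule Cytoskeleton Dye, MitoTracker Red and Annexin V Alexa Fluor 680 were added to live cells at seeding, and imaging on a CQ1 microscope at 37°C and 5% CO2 followed compound addition. Gating by CellPathfinder machine learning separated cells into Hoechst high-intensity objects or normal cells, then normal cells into healthy, pyknosed or fragmented nuclei, then pyknosed cells into mitotic or apoptotic. Per cents of healthy-nucleus cells are reported for the tubulin, mitochondrial-mass and membrane-permeability phenotypes.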

[1] = 12 h, 1 µM, compound concentration 1 uM
[2] = 12 h, 10 µM, compound concentration 10 uM
[3] = 24 h, 1 µM, compound concentration 1 uM
[4] = 24 h, 10 µM, compound concentration 10 uM
[5] = 48 h, 1 µM, compound concentration 1 uM
[6] = 48 h, 10 µM, compound concentration 10 uM

Q: How did the “Population Apoptotic (%)” value [1] turn out when `COc1ccc(-c2cc3c(C)nc(N)nc3n([C@H]3CC[C@H](OCCO)CC3)c2=O)cn1` [PF-04691502] was run?
A: The value was 50% and 76%.

Q: And the “Population Healthy Nuclei (%)” value [1]?
A: The value was 57% and 78%.

Q: And the “Population Hoechst High Intensity Objects (%)” value [1]?
A: Its value is 0%.

Q: What about the “Population Membrane Permeable-Phenotype (%)” value [1] of the same molecule?
A: Its value is 10% and 2%.

Q: What about the “Population Mitochondria Different-Phenotype (%)” value [1] of the same molecule?
A: The value was 0% and 1%.

Q: What about the “Population Mitotic Cells (%)” value [1] of the same molecule?
A: Its value is 50% and 23%.

Q: And the “Population Normal (%)” value [1]?
A: Its value is 100%.

Q: And the “Population Pyknosed Nuclei (%)” value [1]?
A: Its value is 6% and 12%.

Q: What about the “Population Tubulin-Different-Phenotype (%)” value [1] of the same molecule?
A: The value was 84% and 83%.

Q: What about the “Population Apoptotic (%)” value [2] of the same molecule?
A: The value was 88% and 83%.

Q: And the “Population Fragmented Nuclei (%)” value [2]?
A: Its value is 25% and 13%.

Q: What about the “Population Healthy Nuclei (%)” value [2] of the same molecule?
A: The value was 46% and 54%.

Q: And the “Population Hoechst High Intensity Objects (%)” value [2]?
A: The value was 3% and 2%.

Q: And the “Population Membrane Permeable-Phenotype (%)” value [2]?
A: The value was 0% and 7%.

Q: And the “Population Mitochondria Different-Phenotype (%)” value [2]?
A: Its value is 0% and 3%.

Q: And the “Population Mitotic Cells (%)” value [2]?
A: The value was 11% and 16%.

Q: And the “Population Normal (%)” value [2]?
A: Its value is 96% and 97%.

Q: What about the “Population Pyknosed Nuclei (%)” value [2] of the same molecule?
A: The value was 28% and 32%.

Q: And the “Population Tubulin-Different-Phenotype (%)” value [2]?
A: The value was 80% and 50%.

Q: What about the “Population Apoptotic (%)” value [3] of the same molecule?
A: The value was 60% and 76%.

Q: And the “Population Fragmented Nuclei (%)” value [3]?
A: Its value is 19% and 10%.

Q: What about the “Population Healthy Nuclei (%)” value [3] of the same molecule?
A: The value was 66% and 75%.

Q: What about the “Population Hoechst High Intensity Objects (%)” value [3] of the same molecule?
A: Its value is 0%.

Q: And the “Population Membrane Permeable-Phenotype (%)” value [3]?
A: Its value is 0% and 2%.

Q: And the “Population Mitochondria Different-Phenotype (%)” value [3]?
A: Its value is 0% and 1%.

Q: What about the “Population Mitotic Cells (%)” value [3] of the same molecule?
A: Its value is 40% and 23%.

Q: And the “Population Normal (%)” value [3]?
A: The value was 100% and 99%.

Q: What about the “Population Pyknosed Nuclei (%)” value [3] of the same molecule?
A: The value was 13% and 14%.

Q: What about the “Population Tubulin-Different-Phenotype (%)” value [3] of the same molecule?
A: Its value is 91% and 84%.

Q: And the “Population Apoptotic (%)” value [4]?
A: Its value is 84% and 69%.

Q: And the “Population Fragmented Nuclei (%)” value [4]?
A: The value was 12% and 17%.

Q: What about the “Population Healthy Nuclei (%)” value [4] of the same molecule?
A: The value was 46% and 50%.

Q: What about the “Population Hoechst High Intensity Objects (%)” value [4] of the same molecule?
A: The value was 2%.

Q: And the “Population Membrane Permeable-Phenotype (%)” value [4]?
A: The value was 20% and 40%.

Q: What about the “Population Mitochondria Different-Phenotype (%)” value [4] of the same molecule?
A: Its value is 7% and 15%.

Q: What about the “Population Mitotic Cells (%)” value [4] of the same molecule?
A: The value was 15% and 30%.

Q: And the “Population Normal (%)” value [4]?
A: The value was 97%.

Q: And the “Population Pyknosed Nuclei (%)” value [4]?
A: Its value is 41% and 32%.

Q: And the “Population Tubulin-Different-Phenotype (%)” value [4]?
A: Its value is 59% and 65%.

Q: What about the “Population Apoptotic (%)” value [5] of the same molecule?
A: The value was 80% and 82%.

Q: And the “Population Fragmented Nuclei (%)” value [5]?
A: Its value is 10% and 8%.

Q: And the “Population Healthy Nuclei (%)” value [5]?
A: The value was 80% and 69%.

Q: What about the “Population Hoechst High Intensity Objects (%)” value [5] of the same molecule?
A: Its value is 0%.

Q: What about the “Population Membrane Permeable-Phenotype (%)” value [5] of the same molecule?
A: The value was 7% and 5%.

Q: And the “Population Mitochondria Different-Phenotype (%)” value [5]?
A: Its value is 5% and 4%.

Q: And the “Population Mitotic Cells (%)” value [5]?
A: Its value is 20% and 17%.

Q: And the “Population Normal (%)” value [5]?
A: Its value is 100% and 99%.

Q: And the “Population Pyknosed Nuclei (%)” value [5]?
A: The value was 10% and 21%.

Q: And the “Population Tubulin-Different-Phenotype (%)” value [5]?
A: The value was 82% and 85%.

Q: And the “Population Apoptotic (%)” value [6]?
A: The value was 66% and 85%.

Q: And the “Population Fragmented Nuclei (%)” value [6]?
A: Its value is 19% and 10%.

Q: What about the “Population Healthy Nuclei (%)” value [6] of the same molecule?
A: The value was 22% and 26%.

Q: And the “Population Hoechst High Intensity Objects (%)” value [6]?
A: The value was 0% and 4%.

Q: What about the “Population Membrane Permeable-Phenotype (%)” value [6] of the same molecule?
A: Its value is 62% and 35%.

Q: And the “Population Mitochondria Different-Phenotype (%)” value [6]?
A: Its value is 37% and 18%.

Q: What about the “Population Mitotic Cells (%)” value [6] of the same molecule?
A: The value was 33% and 14%.

Q: And the “Population Normal (%)” value [6]?
A: Its value is 100% and 95%.

Q: What about the “Population Pyknosed Nuclei (%)” value [6] of the same molecule?
A: Its value is 58% and 63%.

Q: And the “Population Tubulin-Different-Phenotype (%)” value [6]?
A: The value was 87% and 70%.

Q: `C=CC(=O)Nc1ccc2[nH]c(=O)n(C3CCN(Cc4ccc(-c5ccc6c(c5)NC(=O)CO6)cc4)CC3)c2c1` [RL2578] was tested. Which “Population Fragmented Nuclei (%)” value [1] did it give?
A: Its value is 5% and 4%.

Q: And the “Population Healthy Nuclei (%)” value [1]?
A: The value was 66% and 83%.

Q: What about the “Population Hoechst High Intensity Objects (%)” value [1] of the same molecule?
A: The value was 0%.

Q: What about the “Population Mitochondria Different-Phenotype (%)” value [1] of the same molecule?
A: Its value is 4% and 0%.

Q: What about the “Population Normal (%)” value [1] of the same molecule?
A: The value was 100%.

Q: What about the “Population Pyknosed Nuclei (%)” value [1] of the same molecule?
A: Its value is 27% and 11%.

Q: What about the “Population Tubulin-Different-Phenotype (%)” value [1] of the same molecule?
A: The value was 58% and 84%.

Q: What about the “Population Apoptotic (%)” value [2] of the same molecule?
A: The value was 66%.

Q: What about the “Population Fragmented Nuclei (%)” value [2] of the same molecule?
A: The value was 18% and 9%.

Q: What about the “Population Healthy Nuclei (%)” value [2] of the same molecule?
A: The value was 57% and 80%.

Q: What about the “Population Hoechst High Intensity Objects (%)” value [2] of the same molecule?
A: The value was 0%.

Q: And the “Population Membrane Permeable-Phenotype (%)” value [2]?
A: The value was 13% and 7%.

Q: And the “Population Mitochondria Different-Phenotype (%)” value [2]?
A: The value was 13% and 30%.

Q: And the “Population Mitotic Cells (%)” value [2]?
A: Its value is 33%.

Q: And the “Population Normal (%)” value [2]?
A: Its value is 100%.

Q: What about the “Population Pyknosed Nuclei (%)” value [2] of the same molecule?
A: Its value is 23% and 9%.

Q: What about the “Population Tubulin-Different-Phenotype (%)” value [2] of the same molecule?
A: Its value is 31% and 46%.

Q: What about the “Population Apoptotic (%)” value [3] of the same molecule?
A: Its value is 85% and 74%.

Q: What about the “Population Fragmented Nuclei (%)” value [3] of the same molecule?
A: The value was 8% and 4%.

Q: What about the “Population Healthy Nuclei (%)” value [3] of the same molecule?
A: The value was 75% and 86%.

Q: And the “Population Hoechst High Intensity Objects (%)” value [3]?
A: Its value is 0%.

Q: And the “Population Membrane Permeable-Phenotype (%)” value [3]?
A: Its value is 11% and 1%.

Q: And the “Population Mitochondria Different-Phenotype (%)” value [3]?
A: Its value is 8% and 2%.

Q: And the “Population Mitotic Cells (%)” value [3]?
A: Its value is 14% and 25%.

Q: And the “Population Normal (%)” value [3]?
A: Its value is 100%.

Q: What about the “Population Pyknosed Nuclei (%)” value [3] of the same molecule?
A: The value was 15% and 9%.

Q: What about the “Population Tubulin-Different-Phenotype (%)” value [3] of the same molecule?
A: Its value is 76% and 87%.

Q: And the “Population Apoptotic (%)” value [4]?
A: Its value is 61% and 54%.

Q: And the “Population Fragmented Nuclei (%)” value [4]?
A: Its value is 9% and 8%.

Q: And the “Population Healthy Nuclei (%)” value [4]?
A: The value was 54% and 78%.

Q: What about the “Population Hoechst High Intensity Objects (%)” value [4] of the same molecule?
A: Its value is 1% and 0%.

Q: What about the “Population Membrane Permeable-Phenotype (%)” value [4] of the same molecule?
A: Its value is 0% and 5%.

Q: And the “Population Mitotic Cells (%)” value [4]?
A: The value was 38% and 45%.

Q: And the “Population Normal (%)” value [4]?
A: Its value is 98% and 99%.

Q: What about the “Population Pyknosed Nuclei (%)” value [4] of the same molecule?
A: The value was 35% and 12%.

Q: What about the “Population Tubulin-Different-Phenotype (%)” value [4] of the same molecule?
A: The value was 39% and 47%.

Q: What about the “Population Apoptotic (%)” value [5] of the same molecule?
A: Its value is 83% and 70%.

Q: What about the “Population Healthy Nuclei (%)” value [5] of the same molecule?
A: The value was 68% and 90%.

Q: And the “Population Hoechst High Intensity Objects (%)” value [5]?
A: The value was 0%.

Q: What about the “Population Membrane Permeable-Phenotype (%)” value [5] of the same molecule?
A: Its value is 8% and 0%.

Q: What about the “Population Mitochondria Different-Phenotype (%)” value [5] of the same molecule?
A: Its value is 4% and 0%.

Q: What about the “Population Mitotic Cells (%)” value [5] of the same molecule?
A: The value was 16% and 30%.

Q: And the “Population Normal (%)” value [5]?
A: The value was 100%.

Q: And the “Population Pyknosed Nuclei (%)” value [5]?
A: The value was 16% and 6%.

Q: What about the “Population Tubulin-Different-Phenotype (%)” value [5] of the same molecule?
A: Its value is 80% and 84%.

Q: What about the “Population Apoptotic (%)” value [6] of the same molecule?
A: Its value is 76% and 68%.

Q: What about the “Population Fragmented Nuclei (%)” value [6] of the same molecule?
A: Its value is 13% and 10%.

Q: And the “Population Healthy Nuclei (%)” value [6]?
A: Its value is 53% and 70%.

Q: What about the “Population Hoechst High Intensity Objects (%)” value [6] of the same molecule?
A: Its value is 0% and 1%.

Q: And the “Population Membrane Permeable-Phenotype (%)” value [6]?
A: The value was 10% and 5%.

Q: What about the “Population Mitochondria Different-Phenotype (%)” value [6] of the same molecule?
A: The value was 7% and 18%.

Q: What about the “Population Mitotic Cells (%)” value [6] of the same molecule?
A: The value was 23% and 31%.

Q: What about the “Population Normal (%)” value [6] of the same molecule?
A: Its value is 100% and 98%.

Q: What about the “Population Pyknosed Nuclei (%)” value [6] of the same molecule?
A: The value was 32% and 19%.

Q: What about the “Population Tubulin-Different-Phenotype (%)” value [6] of the same molecule?
A: Its value is 71% and 59%.
